Compound activity as filed in PubChem.
Shown are actives, neighbours in structure and some others; about 9.4% of the full set was active somewhere.
Beta apoptosis – beta cell apoptosis inhibition; INS-1E cytokine-induced death, ATP luminescence, 48 h; percent of positive-control rescue, neutral wells zero; protection from apoptosis, % (no concentration beside the values); 300,000 tested, 0.8% active;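 active = Every replicate reaches about 75%, or at least half do and their mean reaches it too, limit read from the data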;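 note: 0% = cytokine-treated negative control wells and 100% = positive control rescue; higher means more ATP so stronger rescue from cytokine killing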
L major viab – Leishmania major promastigote growth inhibition; Leishmania major promastigotes, resazurin fluorescence viability; inhibition, % at 10 µM; 200,000 tested, 9% active; AID 1063; in the data active = inhibition above about 50%;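 note: promastigotes grown with compound for 44 hours at 28 °C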
CSC inhib – cancer stem cell inhibition. cancer stem cell-like cells viability, luminescence. inhibition, % at 7.5 µM. 300,000 tested, 1.1% active; in the data active = inhibition above about 75%; tested in HMLE shEcad cells
T cruzi repl – T. cruzi replication inhibition | T. cruzi beta-gal in NIH3T3, luminescence, 90 h | inhibition, % (test concentration not listed) | 300,000 tested, 1.4% active;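 active = mean inhibition across valid replicates above about 55%, limit read from the data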;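 note: signal also drops with host cell toxicity which is not excluded here; 0% = plate median of DMSO wells and 100% = zero luminescence signal; higher percent means less beta-gal luminescence so fewer parasites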
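System: mouse NIH/3T3 fibroblasts infected with β-gal-expressing T. cruzi Tulahuen C4 / Input: NIH/3T3 cells, 5,000 per well / Buffer or medium: Low-serum DMEM with 2% FBS / Probe or stimulus: 5000 reporter trypomastigotes per well / Schedule: ≥90 h infection period, 3 h prior cell attachment / Measured by: GalScreen luminescence, 60 min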
SKKanGAS inh – blocks kanamycin growth of S. pyogenes SKKanGAS strain. BacTiter-Glo, 6 h. inhibition, % at 7.5 µM. 300,000 tested, 1.3% active. AID 1662;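 active = mean replicate score, as percent of positive control median, at least 50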;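 note: strain carries kanamycin resistance gene driven by streptokinase promoter and grows in 40 µg/ml kanamycin; loss of luminescence reflects streptokinase promoter inhibition or plain growth inhibition; 0% = median of DMSO wells and 100% = positive control at its reference dose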
Mdm2 MdmX PPI – disrupts the human Mdm2-MdmX interaction | O15151+Q00987 | SaOS-2 split-luciferase Mdm2/MdmX complementation, luminescence | inhibition, % at 8 µM | 330,000 tested, 3% active | AID 485346;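 active = inhibition of at least 50% at 8 µM in the primary screen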
Target sequence (O15151 whole entry, looked up): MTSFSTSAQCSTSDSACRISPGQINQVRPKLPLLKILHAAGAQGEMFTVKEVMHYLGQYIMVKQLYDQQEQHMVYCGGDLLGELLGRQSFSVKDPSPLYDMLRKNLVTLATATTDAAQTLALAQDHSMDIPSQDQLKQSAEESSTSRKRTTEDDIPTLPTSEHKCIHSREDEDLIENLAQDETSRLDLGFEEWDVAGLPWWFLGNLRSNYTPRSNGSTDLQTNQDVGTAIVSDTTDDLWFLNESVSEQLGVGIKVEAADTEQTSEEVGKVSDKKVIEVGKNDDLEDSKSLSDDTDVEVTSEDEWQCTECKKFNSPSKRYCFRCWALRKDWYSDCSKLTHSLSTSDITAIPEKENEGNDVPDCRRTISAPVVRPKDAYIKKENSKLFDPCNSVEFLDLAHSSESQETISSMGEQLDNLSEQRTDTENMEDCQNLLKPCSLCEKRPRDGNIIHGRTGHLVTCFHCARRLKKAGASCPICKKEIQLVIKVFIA
Target sequence (Q00987 whole entry, looked up): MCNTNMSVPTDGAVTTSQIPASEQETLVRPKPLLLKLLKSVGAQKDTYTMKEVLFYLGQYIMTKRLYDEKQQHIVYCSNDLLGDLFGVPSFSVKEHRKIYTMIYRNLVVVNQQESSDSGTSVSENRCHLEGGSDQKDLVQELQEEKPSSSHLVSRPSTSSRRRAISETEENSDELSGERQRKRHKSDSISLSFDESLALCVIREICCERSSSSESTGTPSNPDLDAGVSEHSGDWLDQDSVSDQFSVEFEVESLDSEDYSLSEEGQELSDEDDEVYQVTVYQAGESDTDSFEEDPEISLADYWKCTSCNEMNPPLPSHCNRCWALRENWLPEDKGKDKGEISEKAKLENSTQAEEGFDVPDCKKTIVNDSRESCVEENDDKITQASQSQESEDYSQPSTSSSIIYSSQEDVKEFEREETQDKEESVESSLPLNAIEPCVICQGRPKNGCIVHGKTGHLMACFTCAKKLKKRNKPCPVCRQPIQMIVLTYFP
Mdm2-MdmX conf – confirmation of human Mdm2/MdmX interaction inhibitors. shares compounds with Mdm2 MdmX PPI. Mdm2-MdmX binding, luminescent assay. inhibition, % at 8 µM. 10,000 tested, 55% active; in the data active = inhibition above about 40%
Full FLuc ctr – counter-screen for Mdm2/MdmX inhibitors: full-length luciferase. SaOS-2 full-length luciferase counterscreen, luminescence. AID 504607. 6,200 tested, 77% active. shares compounds with Mdm2 MdmX PPI. inhibition, % at 8 µM;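 active = mean inhibition at 8 µM reaching about 37%, which flags the compound as non-specific, limit read from the data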;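 note: p53-null SaOS-2 cells with luciferase driven by a doxycycline-inducible promoter; compound on cells about two nights before reading with doxycycline added after day one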
Starred values were filed as active, the others as inactive; . = not tested or not shown.

SMILES	Beta apoptosis	L major viab	CSC inhib	T cruzi repl	SKKanGAS inh	Mdm2 MdmX PPI	Mdm2-MdmX conf	others
CS(=O)(=O)N1CCN(c2ccc(NC(=O)c3ccc(-c4ccc(Cl)cc4)o3)cc2)CC1	-3.2	-4.1	-0.1	4.3	0.7	50.0	26.8
O=C(N/N=C/c1ccccn1)c1cc(-c2ccccc2)nc2ccccc12	22.8	.	36.2	2.1	39.0	71.5*	2.8
O=C(NC1CCCC1)C(c1ccc(F)cc1)N(Cc1ccccc1Cl)C(=O)CCl (stereo not given)	-6.0	98.2*	6.9	-10.3	-4.3	55.2*	20.5
O=C(/C=C/c1cccc([N+](=O)[O-])c1)n1cnc2ccccc21	.	-0.8	.	1.4	-1.3	100.3*	93.8*	Full FLuc ctr=24.6
Cc1cc(C(=O)NNC(=O)/C=C/c2ccco2)c(C)o1	.	.	.	.	.	23.8	.
O=c1cc(-c2ccc(O)c(O)c2)oc2ccc3ccccc3c12	.	.	.	.	.	54.6*	74.5*	Full FLuc ctr=130.8*
O=C(NCC1CCCO1)c1ccc(NS(=O)(=O)c2ccccc2)cc1 (stereo not given)	-8.1	-6.1	5.2	-4.6	3.0	4.6	.
Cc1cc2c(cc1C)N(Cc1ccc(Cl)cc1)C1=NCCCN12	4.2	.	6.3	27.2	-1.6	55.9*	39.0	Full FLuc ctr=90.1*
COc1ccc(C(=O)NNC2=C(C(=O)C(F)(F)F)CCC2)cc1	0.6	.	10.2	-10.9	5.4	68.1*	38.2	Full FLuc ctr=97.1*
CCOC(=O)c1c(NC(=O)CN2C(=O)CN(C)C2=O)sc(C)c1C	-5.9	6.4	.	-0.6	4.1	37.4	.
CC(C)(C)NC(=O)COC(=O)c1c2c(nc3ccccc13)CCC2	1.1	.	4.3	0.3	4.0	1.3	.
NC(=O)C1CCCN(C(=O)c2ccc(-c3cccc(Cl)c3Cl)o2)C1 (stereo not given)	.	.	.	.	.	-71.1	.
COc1cc(OC)cc(-c2c(-c3ccc(F)cc3)c3cc(-c4ccc(SC)cc4)ccc3n2C)c1	10.6	.	.	.	.	53.2*	10.3
COCCCn1c(SCC(=O)NC2CCCC2)nnc1-c1ccncc1	-2.1	.	-8.4	11.0	3.0	23.3	.
O=C(COC(=O)c1c2c(nc3ccccc13)/C(=C\c1cccs1)CCC2)Nc1ccccc1	3.3	28.2	101.2*	74.1*	19.1	52.1*	11.2
CC(C)OC(=O)CSc1nc(N)c(C#N)c(-c2cccs2)c1C#N	8.2	-2.9	-2.5	13.2	8.9	-17.0	.
COc1ccc(S(=O)(=O)N=C2C=C(C)C(=O)C(C)=C2)cc1	0.8	-2.5	-1.4	3.9	10.3	-7.0	.
O=[N+]([O-])c1cc(Br)c(Nc2ccccc2)c([N+](=O)[O-])c1	68.0	.	38.7	38.8	4.3	92.2*	49.6*	Full FLuc ctr=79.3*
Cc1cccc(N=C2N=C(N)c3ccccc32)c1	-6.0	0.7	-2.1	-7.8	1.5	47.8	.
CC(/C=N/NC(=O)c1cnccn1)=C\c1ccco1	-18.2	.	-4.4	20.8	0.3	4.0	.
C/C(=N\Nc1ccc(S(N)(=O)=O)cc1[N+](=O)[O-])c1cccnc1	0.1	.	9.4	5.7	0.9	58.2*	0.6
COc1ccc(/C=N/n2cnc3c([nH]c4ccc(C)cc43)c2=O)cc1CN1CCCC1	14.2	.	-0.4	13.6	25.7	19.0	.
O=C(O)c1ccc(OCCOc2ccccc2)cc1	-5.8	.	8.2	-21.5	-6.7	-11.7	.
Cc1nc(NC(=O)CSc2nc3cccnc3n2Cc2ccccc2)sc1C	48.1	3.0	.	1.5	9.8	78.3*	20.3
CC(/C=N/NC(=O)c1cc(-c2ccc(Cl)cc2)nc2ccccc12)=C\c1ccco1	33.6	61.9*	14.1	26.4	12.0	66.4*	-0.5
SMILES	Beta apoptosis	L major viab	CSC inhib	T cruzi repl	SKKanGAS inh	Mdm2 MdmX PPI	Mdm2-MdmX conf	others
COc1ccc(C2CC(c3ccc4ccccc4c3)=NN2C(=O)CNC2CCCCC2)cc1 (stereo not given)	19.6	100.2*	-5.9	79.9*	8.7	61.8*	27.6
O=C(COC(=O)c1n[nH]c2ccccc12)NC(=O)NC12CC3CC(CC(C3)C1)C2	12.7	-2.3	11.3	16.1	-4.5	53.9*	33.9	Full FLuc ctr=71.9*
O=C(CSc1nnc(C2CC2)n1C1CC1)c1cccs1	-5.2	.	3.4	.	.	-3.9	.
O=C1Nc2cc(C(=O)NCCCN3CCOCC3)ccc2S/C1=C/c1cccc(Cl)c1	5.7	.	8.0	2.0	21.3	73.3*	2.0
COc1ccc(NC(=S)NC(=O)c2cncc(Br)c2)cc1	-12.2	.	-24.1	-1.0	6.8	-2.0	.
Cc1nc2c3cnn(-c4ccccc4)c3ncn2n1	-6.2	27.8	-0.5	-4.3	19.5	9.4	.
COc1cccc(OCC(O)CNC(C)c2ccccc2)c1 (stereo not given)	.	.	-5.9	5.0	5.6	13.0	.
N#Cc1c(N)nc(SCC(=O)NCCc2ccccc2)c(C#N)c1-c1cccs1	-2.5	3.6	5.7	10.0	-4.2	63.0*	15.3
COc1cc(O)c(CC=C(C)C)c(O)c1C(=O)CCc1ccc(O)cc1	.	.	-6.1	-9.7	97.7*	55.2*	2.8
c1ccc(-c2nnc(NC3=NCCC3)o2)cc1	3.8	-4.6	14.9	-5.1	6.4	-47.6	.
COc1cc(/C=C2\CC(C(C)(C)C)C/C(=C\c3cc(OC)c(OC)c(OC)c3)C2=O)cc(OC)c1OC (stereo not given)	97.9*	.	106.7*	50.4	21.8	97.5*	99.2*	Full FLuc ctr=55.5*
CC(=O)N1N=C(c2ccccc2)CC1c1cn(Cc2ccccc2)c2ccccc12 (stereo not given)	9.0	7.4	52.5	9.6	46.0	58.6*	50.9*	Full FLuc ctr=46.8*
NC(N)=NN=C1CCCCCCCCCCC1	18.5	.	10.6	31.0	4.8	59.9*	42.7*	Full FLuc ctr=57.8*
C#CC(C)(CC)NC(=O)c1cc2nc(C3CC3)cc(C(F)(F)F)n2n1 (stereo not given)	1.5	28.1	-3.4	12.9	1.1	11.0	.
Cc1cccc(NC(=O)CSc2nnc(CNC(=O)c3ccco3)n2C)c1	.	.	-4.0	4.2	-4.5	-18.5	.
NS(=O)(=O)c1ccc(NC(=S)NCc2ccco2)cc1	-10.3	-6.5	-7.0	-3.0	0.6	-7.9	.
O=C(Nc1ccc(O)c2c(=O)cc(-c3cccc(Cl)c3)oc12)c1ccccc1Cl	.	.	-3.0	-4.5	14.6	91.5*	2.2
CCCc1nc2oc3c(Cl)ncnc3c2c2c1CCCC2	-7.6	.	1.9	2.9	53.2*	100.3*	12.3
